Measurements pooled from the literature.
Lines come from different studies, so protocols differ.
Target: Alpha-2A adrenergic receptor (ADRA2A, Homo sapiens, UniProt P08913)
Concentration: 10 µM
Residues used in one study (P08913 1-465): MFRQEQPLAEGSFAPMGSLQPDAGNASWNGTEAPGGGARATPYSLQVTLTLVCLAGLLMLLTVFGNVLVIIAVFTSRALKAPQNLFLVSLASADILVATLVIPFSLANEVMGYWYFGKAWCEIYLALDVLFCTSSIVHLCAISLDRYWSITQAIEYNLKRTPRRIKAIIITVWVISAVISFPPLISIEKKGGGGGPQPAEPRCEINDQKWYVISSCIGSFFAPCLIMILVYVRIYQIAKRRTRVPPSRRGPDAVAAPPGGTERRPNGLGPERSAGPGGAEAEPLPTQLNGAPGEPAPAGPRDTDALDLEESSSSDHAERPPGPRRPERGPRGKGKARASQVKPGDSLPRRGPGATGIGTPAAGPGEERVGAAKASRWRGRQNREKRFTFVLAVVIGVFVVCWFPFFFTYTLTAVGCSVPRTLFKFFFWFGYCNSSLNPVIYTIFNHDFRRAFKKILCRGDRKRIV

SMILES | test | inhibition [%]
N#Cc1cc(Cn2c(N3CCCC3)nc3ccccc32)ccc1F | ligand displacement | 31.6
O=C1c2ccccc2C(=O)N1CC#Cc1ccc2c(c1)C=C([N+](=O)[O-])C(C(F)(F)F)O2 (centres unmarked) | ligand displacement, radioligand | 88
CN([C@@H]1CCc2c(CC(=O)O)c3ccccc3n2C1)S(=O)(=O)c1ccc(F)cc1 | ligand displacement | -3.89
CCN(Cc1ccccc1C(F)(F)F)C(=O)C1CCN(S(=O)(=O)c2ccc3[nH]ncc3c2)CC1 | ligand displacement, radioligand | 37
COc1cc(NC(C)=O)c(Cl)cc1C(=O)Nc1nccs1 | cell-free assay | -7
Cc1cc(-c2nc(CN3CCNCC3)no2)cc2c1C(=O)N(Cc1ccc(OC(F)(F)F)cc1)C2 | ligand displacement, radioligand | 41
CCN(CC)c1ccc(C2Nc3ccc(C(=O)c4ccccc4)cc3NC3=C2C(=O)CC(C)(C)C3)cc1 (centres unmarked) | ligand displacement, radioligand | 5
CC(=O)C1=C(C)N(c2cccc(C(F)(F)F)c2)C(=O)N[C@H]1c1ccc(C#N)nc1 | ligand displacement | -8.89
CCCNc1nc2ccccc2n1Cc1ccc(Cl)cc1 | ligand displacement | 90.2
O=C(c1ccc(Cl)cc1)N(Cc1ccccc1)C1CCCCC1 | cell-free assay | 4
Ic1cccc2cnccc12 | ligand displacement, radioligand | 13
